pIC50: −log10 of the molar value. Activity calls are given as the source filed them. The calls are words filed in the database; no cut-off is given here.
How the values were obtained:
[1] = Half life in human liver microsomes at 1 uM by LC-MS/MS analysis; assay type: ADME
[2] = test system: HepG2; assay: Cytotoxicity against human HepG2 cells after 48 hrs by MTT assay; assay type: cell-based; details: HepG2, 48 h
[3] = test system: Plasmodium berghei; assay: Antimalarial activity against Plasmodium berghei ANKA infected in C57Bl6 mouse assessed as reduction of parasitemia at 160 mg/kg/day, po administered for day 3 to 5 measured on day 6 to 14 by Thompson test; assay type: functional, organism-based
Summary of the method: (§1)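 Modified Thompson test: C57Bl6 female mice inoculated intraperitoneally on day 0 with 1×10^6 P. berghei ANKA-infected erythrocytes; compound suspended in 0.5% hydroxyethylcellulose–0.1% Tween 80, given orally once daily on days 3, 4 and 5 post infection. Parasitemia by Giemsa-stained thin tail-blood smears on days 0, 3, 6, 10, 13, 17, 20, 24, 27, 31. Cure = survival without parasitemia to day 31.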

[4] = test system: Plasmodium falciparum; assay: Antimalarial activity against chloroquine-susceptible Plasmodium falciparum D6 after 48 hrs by [3H]hypoxanthine incorporation assay; assay type: functional, organism-based
Summary of the method: (§2)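 P. falciparum D6 (Sierra I/UNC clone), W2 (Indochina I clone), TM91C235 (South-East Asian clone) cultured with compound; growth inhibition by [3H]hypoxanthine incorporation (modified Desjardins/Milhous method). Chloroquine, mefloquine, artemisinin as positive controls. IC50 in nM; technical triplicates, curve fits R2 0.96–1.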

[5] = test system: Plasmodium falciparum; assay: Antimalarial activity against mutidrug resistant Plasmodium falciparum TM91C235 after 48 hrs by [3H]hypoxanthine incorporation assay; assay type: functional, organism-based; summary of the method: as §2
[6] = test system: Plasmodium falciparum; assay: Antimalarial activity against chloroquine-resistant Plasmodium falciparum W2 after 48 hrs by [3H]hypoxanthine incorporation assay; assay type: functional, organism-based; summary of the method: as §2
[7] = Half life in mouse liver microsomes at 1 uM by LC-MS/MS analysis; assay type: ADME
[8] = Selectivity index, ratio of IC50 for human HepG2 cells to IC50 for chloroquine susceptible Plasmodium falciparum D6; assay type: toxicity, cell-based; details: read-out: Ratio IC50
[9] = test system: Mus musculus; assay: Toxicity in Plasmodium berghei ANKA infected C57Bl6 mouse at 160 mg/kg/day, po administered for 3 days measured 2 times a day for 31 days; assay type: organism-based; details: in vivo, 744 h
[10] = test system: Plasmodium berghei; assay: Antimalarial activity against Plasmodium berghei ANKA infected in C57Bl6 mouse at 160 mg/kg/day, po measured on day 3 to 5 by Thompson test; assay type: functional
[11] = test system: Plasmodium falciparum; assay: Antimalarial activity against 4th to 5th gametocyte stage of Plasmodium falciparum 3D7elo1-pfs16-CBG99 assessed as inhibition of gametocyte viability by luciferase reporter gene assay; assay type: functional, organism-based
Summary of the method: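 Stage IV–V gametocytes of luciferase-expressing 3D7elo1-pfs16-CBG99 strain (CBG99 under pfs16 promoter); luciferase activity as viability read-out. Viability = 100×(treated−blank)/(untreated−blank), blank = 100 nM epoxomicin-treated sample. Epoxomicin and dihydroartemisinin as positive controls. IC50 from nonlinear regression of dose–response; mean of three experiments in duplicate.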

[12] = test system: Plasmodium berghei; assay: Antimalarial activity against sporozoite stage of Plasmodium berghei infected in human Huh7 cells assessed as remaining parasite infection at 10 uM pre-incubated for 24 hrs followed by parasite infection measured after 48 hrs by bioluminescence assay; details: Huh-7
[13] = test system: Plasmodium berghei; assay: Antimalarial activity against Plasmodium berghei ANKA infected in C57Bl6 mouse at 10 mg/kg/day, po on days 3 to 5 by Thompson test; assay type: functional
[14] = test system: Plasmodium berghei; assay: Antimalarial activity against Plasmodium berghei ANKA infected in C57Bl6 mouse at 20 mg/kg/day, po on days 3 to 5 by Thompson test; assay type: functional
[15] = test system: Plasmodium berghei; assay: Antimalarial activity against Plasmodium berghei ANKA infected in C57Bl6 mouse at 80 mg/kg/day, po measured on day 3 to 5 by Thompson test; assay type: functional
[16] = test system: Plasmodium berghei; assay: Antimalarial activity against Plasmodium berghei ANKA infected in C57Bl6 mouse at 40 mg/kg/day, po on days 3 to 5 by Thompson test; assay type: functional
[17] = test system: Plasmodium berghei; assay: Antimalarial activity against Plasmodium berghei ANKA infected in po dosed C57Bl6 mouse administered on day 3 to 5 by Thompson test; assay type: functional; summary of the method: as §1
[18] = Inhibition of beta hematin formation measured as hemin equivalent after 18 hrs; assay type: physicochemical
Summary of the method: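 Hemin (16 mM in DMSO) mixed with compound at 0.125–5 mol equiv to hemin, plus water and 8 M acetate buffer pH 5.2, 25% DMSO final. Incubated 18 h at 37 °C. Pellet washed with DMSO, dissolved in 0.1 M NaOH, absorbance read at 405 nm (corrected at 670 nm) against a hemin calibration.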

[19] = Octanol-water partition coefficient, logP of the compound; assay type: physicochemical
[20] = biological target: hERG (KCNH2) (Homo sapiens, UniProt Q12809); assay: Inhibition of human ERG expressed in CHO cells at 5 uM by patch plate method; assay type: cell-based; details: CHO cells that express human ERG
[21] = biological target: Voltage-gated inwardly rectifying potassium channel KCNH2 (Homo sapiens, UniProt Q12809); assay: Inhibition of human ERG expressed in CHO cells by patch plate method; assay type: cell-based
[22] = test system: Salmonella typhimurium; assay: Mutagenic activity in Salmonella typhimurium TA98 at 500 ug/ml by Ames test in absence of S9 fractions; assay type: toxicity, organism-based; details: salmonella enterica subsp. enterica serovar typhimurium
Summary of the method: (§3)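 Ames test in Salmonella typhimurium TA98 and TA100 at 500 μg/mL, with and without S9.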

[23] = test system: Salmonella typhimurium; assay: Mutagenic activity in Salmonella typhimurium TA100 at 500 ug/ml by Ames test in absence of S9 fractions; assay type: toxicity, organism-based; details: salmonella enterica subsp. enterica serovar typhimurium; summary of the method: as §3
[24] = test system: Plasmodium berghei; assay: Antimalarial activity against sporozoite stage of Plasmodium berghei infected in human Huh7 cells assessed as inhibition of parasite infection pre-incubated for 24 hrs followed by parasite infection measured after 48 hrs by bioluminescence assay; assay type: functional, organism-based; details: Huh-7
[25] = test system: Salmonella typhimurium; assay: Mutagenic activity in Salmonella typhimurium TA98 at 500 ug/ml by Ames test in presence of S9 fractions; assay type: toxicity, organism-based, S9 Fraction; details: salmonella enterica subsp. enterica serovar typhimurium; summary of the method: as §3
[26] = test system: Salmonella typhimurium; assay: Mutagenic activity in Salmonella typhimurium TA100 at 500 ug/ml by Ames test in presence of S9 fractions; assay type: toxicity, organism-based, S9 Fraction; details: salmonella enterica subsp. enterica serovar typhimurium; summary of the method: as §3
[27] = test system: Plasmodium berghei; assay: Antimalarial activity against Plasmodium berghei ANKA infected in C57Bl6 mouse assessed as reduction of parasitemia at 20 mg/kg/day, po administered for day 3 to 5 measured on day 6 by Thompson test; assay type: functional, organism-based; summary of the method: as §1
[28] = test system: Plasmodium berghei; assay: Antimalarial activity against Plasmodium berghei ANKA infected in C57Bl6 mouse assessed as curative effect at 20 to 40 mg/kg/day, po administered for day 3 to 5 by Thompson test
[29] = test system: Plasmodium berghei; assay: Antimalarial activity against sporozoite stage of Plasmodium berghei infected in human Huh7 cells assessed as remaining parasite infection at 5 uM pre-incubated for 24 hrs followed by parasite infection measured after 48 hrs by bioluminescence assay; details: Huh-7

hERG (KCNH2), sequence (Q12809 whole entry): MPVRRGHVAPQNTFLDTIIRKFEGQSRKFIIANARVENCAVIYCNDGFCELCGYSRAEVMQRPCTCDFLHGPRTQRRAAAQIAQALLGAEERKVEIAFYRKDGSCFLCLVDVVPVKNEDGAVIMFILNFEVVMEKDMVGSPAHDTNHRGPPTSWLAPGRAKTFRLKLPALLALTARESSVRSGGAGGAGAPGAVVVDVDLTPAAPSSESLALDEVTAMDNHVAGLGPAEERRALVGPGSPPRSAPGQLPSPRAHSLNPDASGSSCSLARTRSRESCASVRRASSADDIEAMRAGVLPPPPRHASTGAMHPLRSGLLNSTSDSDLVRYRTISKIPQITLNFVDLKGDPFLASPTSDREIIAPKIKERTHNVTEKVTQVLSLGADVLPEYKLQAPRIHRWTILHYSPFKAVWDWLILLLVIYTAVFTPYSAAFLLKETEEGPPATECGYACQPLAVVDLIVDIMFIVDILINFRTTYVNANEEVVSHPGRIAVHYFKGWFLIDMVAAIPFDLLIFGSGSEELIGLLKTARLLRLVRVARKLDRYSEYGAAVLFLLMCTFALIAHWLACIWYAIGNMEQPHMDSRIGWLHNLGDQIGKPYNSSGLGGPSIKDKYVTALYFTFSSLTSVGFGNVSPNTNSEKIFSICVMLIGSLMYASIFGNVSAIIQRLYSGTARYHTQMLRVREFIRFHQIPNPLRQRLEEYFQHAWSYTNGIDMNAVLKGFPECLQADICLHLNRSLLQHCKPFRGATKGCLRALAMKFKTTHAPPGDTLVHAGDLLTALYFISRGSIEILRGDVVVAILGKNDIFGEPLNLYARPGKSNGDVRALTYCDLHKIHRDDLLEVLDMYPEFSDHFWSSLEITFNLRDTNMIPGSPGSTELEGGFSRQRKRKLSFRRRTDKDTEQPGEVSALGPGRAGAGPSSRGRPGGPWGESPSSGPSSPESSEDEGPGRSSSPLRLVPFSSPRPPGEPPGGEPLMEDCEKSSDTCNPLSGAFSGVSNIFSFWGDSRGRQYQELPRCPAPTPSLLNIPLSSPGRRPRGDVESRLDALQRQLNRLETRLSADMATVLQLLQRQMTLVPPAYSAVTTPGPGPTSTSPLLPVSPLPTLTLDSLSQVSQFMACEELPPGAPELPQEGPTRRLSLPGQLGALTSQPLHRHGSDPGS
Voltage-gated inwardly rectifying potassium channel KCNH2, sequence (Q12809 whole entry): as above

CC(CCCNCCC12CC3CC(CC(C3)C1)C2)Nc1ccnc2cc(Cl)ccc12 (stereo not given)
half-life at 1 µM [1]: 1 h
pIC50 [2]: 4.88
Activity [3]: Active
pIC50 [4]: 8.15
pIC50 [5]: 7.85
pIC50 [6]: 7.59
half-life at 1 µM [7]: 1 h
selectivity ratio [8]: 1900
Activity [9]: Non-toxic
MST [10]: 21.4 days

CC[C@H](C)[C@H](NC(=O)[C@H]([C@@H](C)CC)N(C)C(C)=O)C(=O)N[C@H](C(=O)N[C@@H](CC(C)C)C(=O)[C@@]1(C)CO1)[C@@H](C)O [EPOXOMYCIN]
pIC50 [11]: 7.93

COc1cc(NC(C)CCCN)c2ncccc2c1 (stereo not given) [PRIMAQUINE]
% infection at 10 µM [12]: 62%

CC(CCNCC12CC3CC(CC(C3)C1)C2)Nc1ccnc2cc(Cl)ccc12 (stereo not given)
half-life at 1 µM [1]: 1 h
pIC50 [2]: 5.52
MST [13]: 13 days
MST [14]: 15.2 days
pIC50 [4]: 8.00
pIC50 [5]: 8.00
pIC50 [6]: 8.00
half-life at 1 µM [7]: 1 h
selectivity ratio [8]: 305
Activity [9]: Non-toxic
MST [10]: >31 days
MST [15]: >31 days
MST [16]: 17.2 days
Activity [17]: Dose dependent effect
MAC [17]: 10 mg/kg/day
MCD [17]: 80 mg/kg/day
IC50 [18]: 1.84 equiv
logP [19]: 3.85
inhibition at 5 µM [20]: 11.7%
pIC50 [21]: < 5.30
Activity [22]: Non-toxic
Activity [23]: Non-toxic
pIC50 [24]: 6.00
Activity [25]: Non-toxic
Activity [26]: Non-toxic
Activity [27]: Active
Activity [28]: inactive
% infection at 5 µM [29]: 0.1%
